Reference: ChEMBL document CHEMBL4373711, “Development of 3,5-Dinitrophenyl-Containing 1,2,4-Triazoles and Their Trifluoromethyl Analogues as Highly Efficient Antitubercular Agents Inhibiting Decaprenylphosphoryl-β-d-ribofuranose 2'-Oxidase” (J Med Chem, 2019)
≈ marks a conversion by molar mass, not a printed value.

Assays:
[1] = test system: Mycobacterium tuberculosis; assay: Antimycobacterial activity against multi-drug resistant Mycobacterium tuberculosis Praha 1 after 14 days; format: functional; conditions: for MIC99: Praha 1, 336 h
Procedure, shortened: (§1)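 M. tuberculosis strains (H37Rv and clinical MDR/XDR isolates) tested by microdilution in Šula's semisynthetic medium. Compounds were dissolved in DMSO and tested at 32 to 0.03 µM in twofold steps. Inoculum was a 1.0 McFarland suspension diluted 10-3. Plates were incubated at 37 °C and read at 14 and 21 days.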

[2] = test system: Mycobacterium tuberculosis; assay: Antimycobacterial activity against multi-drug resistant Mycobacterium tuberculosis Praha 1 after 21 days; format: functional; conditions: Praha 1, 504 h; procedure, shortened: as §1
[3] = test system: Mycobacterium tuberculosis; assay: Antimycobacterial activity against multi-drug resistant Mycobacterium tuberculosis Praha 4 after 14 days; conditions: Praha 4, 336 h
[4] = test system: Mycobacterium tuberculosis; assay: Antimycobacterial activity against multi-drug resistant Mycobacterium tuberculosis Praha 4 after 21 days; format: functional; conditions: Praha 4, 504 h; procedure, shortened: as §1
[5] = test system: Mycobacterium tuberculosis; assay: Antimycobacterial activity against multi-drug resistant Mycobacterium tuberculosis 9449/2007 after 21 days; format: functional; conditions: for MIC99: 9449/2007, 504 h; procedure, shortened: as §1
[6] = test system: Mycobacterium tuberculosis; assay: Antimycobacterial activity against multi-drug resistant Mycobacterium tuberculosis 9449/2007 after 14 days; format: functional; conditions: 9449/2007, 336 h; procedure, shortened: as §1
[7] = test system: Mycobacterium tuberculosis; assay: Antimycobacterial activity against multi-drug resistant Mycobacterium tuberculosis 234/2005 after 21 days; format: functional; conditions: 234/2005, 504 h; procedure, shortened: as §1
[8] = test system: Mycobacterium tuberculosis; assay: Antimycobacterial activity against multi-drug resistant Mycobacterium tuberculosis 7357/1998 after 21 days; format: functional; conditions: for MIC99: 7357/1998, 504 h; procedure, shortened: as §1
[9] = test system: Mycobacterium tuberculosis; assay: Antimycobacterial activity against multi-drug resistant Mycobacterium tuberculosis 7357/1998 after 14 days; format: functional; conditions: 7357/1998, 336 h; procedure, shortened: as §1
[10] = test system: Mycobacterium tuberculosis; assay: Antimycobacterial activity against multi-drug resistant Mycobacterium tuberculosis 8666/2010 after 14 days; format: functional; conditions: for MIC99: 8666/2010, 336 h; procedure, shortened: as §1
[11] = test system: Mycobacterium tuberculosis; assay: Antimycobacterial activity against multi-drug resistant Mycobacterium tuberculosis 8666/2010 after 21 days; format: functional; conditions: 8666/2010, 504 h; procedure, shortened: as §1
[12] = test system: Mycobacterium tuberculosis; assay: microbe, parasite or virus in culture; conditions: 234/2005, 336 h

Row | Molecule | MIC99 [1] [µM] | MIC99 [2] [µM] | MIC99 [3] [µM] | MIC99 [4] [µM] | MIC99 [5] [µM] | MIC99 [6] [µM] | MIC99 [7] [µM] | MIC99 [8] [µM] | MIC99 [9] [µM] | MIC99 [10] [µM] | MIC99 [11] [µM] | MIC99 [12] [µM] | MIC>99 [1] [µM] | MIC>99 [5] [µM] | MIC>99 [8] [µM] | MIC>99 [10] [µM]
1 | O=[N+]([O-])c1cc(-c2nnc(SCc3ccc(Cl)c(Cl)c3)n2Cc2ccccc2)cc([N+](=O)[O-])c1 | 0.25 (≈ 0.129 µg/mL) | 0.25 (≈ 0.129 µg/mL) | 0.125 (≈ 0.0645 µg/mL) | 0.125 (≈ 0.0645 µg/mL) | 0.25 (≈ 0.129 µg/mL) | 0.25 (≈ 0.129 µg/mL) | 0.25 (≈ 0.129 µg/mL) | 0.25 (≈ 0.129 µg/mL) | 0.25 (≈ 0.129 µg/mL) | 0.25 (≈ 0.129 µg/mL) | 0.25 (≈ 0.129 µg/mL) | 0.25 (≈ 0.129 µg/mL) | – | – | – | –
2 | O=[N+]([O-])c1cc(CSc2nnc(C3CCCCC3)n2Cc2ccccc2)cc(C(F)(F)F)c1 | 16 (≈ 7.62 µg/mL) | 16 (≈ 7.62 µg/mL) | 16 (≈ 7.62 µg/mL) | 16 (≈ 7.62 µg/mL) | 16 (≈ 7.62 µg/mL) | 16 (≈ 7.62 µg/mL) | 16 (≈ 7.62 µg/mL) | 16 (≈ 7.62 µg/mL) | 16 (≈ 7.62 µg/mL) | 16 (≈ 7.62 µg/mL) | 16 (≈ 7.62 µg/mL) | 16 (≈ 7.62 µg/mL) | – | – | – | –
3 | Cn1c(SCc2ccc(Cl)c(Cl)c2)nnc1-c1cc([N+](=O)[O-])cc([N+](=O)[O-])c1 | 0.06 (≈ 0.0264 µg/mL) | 0.06 (≈ 0.0264 µg/mL) | 0.06 (≈ 0.0264 µg/mL) | 0.06 (≈ 0.0264 µg/mL) | 0.06 (≈ 0.0264 µg/mL) | 0.06 (≈ 0.0264 µg/mL) | 0.06 (≈ 0.0264 µg/mL) | 0.06 (≈ 0.0264 µg/mL) | 0.06 (≈ 0.0264 µg/mL) | 0.06 (≈ 0.0264 µg/mL) | 0.06 (≈ 0.0264 µg/mL) | 0.06 (≈ 0.0264 µg/mL) | – | – | – | –
4 | GENTAMICIN | – | – | – | – | – | – | – | – | – | – | – | – | 1 | 1 | 1 | 2
5 | CC1COc2c(N3CCN(C)CC3)c(F)cc3c(=O)c(C(=O)O)cn1c23 (configuration not stated) [OFLOXACIN] | – | – | > 16 | – | – | – | – | – | – | – | – | – | – | – | – | –
6 | COc1ccc(Cn2c(SCc3cc([N+](=O)[O-])cc([N+](=O)[O-])c3)nnc2-c2ccccc2)cc1 | 2 (≈ 0.955 µg/mL) | 4 (≈ 1.91 µg/mL) | 2 (≈ 0.955 µg/mL) | 4 (≈ 1.91 µg/mL) | 2 (≈ 0.955 µg/mL) | 4 (≈ 1.91 µg/mL) | 4 (≈ 1.91 µg/mL) | 2 (≈ 0.955 µg/mL) | 2 (≈ 0.955 µg/mL) | 2 (≈ 0.955 µg/mL) | 2 (≈ 0.955 µg/mL) | 2 (≈ 0.955 µg/mL) | – | – | – | –
7 | COc1ccc(CSc2nnc(-c3cc([N+](=O)[O-])cc(C(F)(F)F)c3)n2Cc2ccccc2)cc1 | 0.5 (≈ 0.25 µg/mL) | 0.5 (≈ 0.25 µg/mL) | 0.5 (≈ 0.25 µg/mL) | 0.5 (≈ 0.25 µg/mL) | 0.5 (≈ 0.25 µg/mL) | 0.5 (≈ 0.25 µg/mL) | 2 (≈ 1 µg/mL) | 0.5 (≈ 0.25 µg/mL) | 0.5 (≈ 0.25 µg/mL) | 0.5 (≈ 0.25 µg/mL) | 0.5 (≈ 0.25 µg/mL) | 1 (≈ 0.501 µg/mL) | – | – | – | –
8 | CO[C@H]1/C=C/O[C@@]2(C)Oc3c(C)c(O)c4c(O)c(c(/C=N/N5CCN(C)CC5)c(O)c4c3C2=O)NC(=O)/C(C)=C\C=C\[C@H](C)[C@H](O)[C@@H](C)[C@@H](O)[C@@H](C)[C@H](OC(C)=O)[C@@H]1C [RIFAMPIN] | > 8 | – | > 8 | – | > 8 | – | – | > 8 | – | > 8 | – | > 8 | – | – | – | –
9 | O=[N+]([O-])c1cc(CSc2nnc(-c3ccc(Br)cc3)n2Cc2ccccc2)cc([N+](=O)[O-])c1 | 2 (≈ 1.05 µg/mL) | 4 (≈ 2.11 µg/mL) | 2 (≈ 1.05 µg/mL) | 4 (≈ 2.11 µg/mL) | 2 (≈ 1.05 µg/mL) | 4 (≈ 2.11 µg/mL) | 4 (≈ 2.11 µg/mL) | 2 (≈ 1.05 µg/mL) | 4 (≈ 2.11 µg/mL) | 2 (≈ 1.05 µg/mL) | 4 (≈ 2.11 µg/mL) | 4 (≈ 2.11 µg/mL) | – | – | – | –
10 | CCn1c(SCc2ccccc2)nnc1-c1cc([N+](=O)[O-])cc([N+](=O)[O-])c1 | 0.03 (≈ 0.0116 µg/mL) | 0.03 (≈ 0.0116 µg/mL) | 0.03 (≈ 0.0116 µg/mL) | 0.03 (≈ 0.0116 µg/mL) | 0.03 (≈ 0.0116 µg/mL) | 0.03 (≈ 0.0116 µg/mL) | 0.03 (≈ 0.0116 µg/mL) | 0.03 (≈ 0.0116 µg/mL) | 0.03 (≈ 0.0116 µg/mL) | 0.03 (≈ 0.0116 µg/mL) | 0.03 (≈ 0.0116 µg/mL) | 0.03 (≈ 0.0116 µg/mL) | – | – | – | –
11 | Cn1c(SCc2ccc(Cl)cc2)nnc1-c1cc([N+](=O)[O-])cc([N+](=O)[O-])c1 | 0.125 (≈ 0.0507 µg/mL) | 0.125 (≈ 0.0507 µg/mL) | 0.06 (≈ 0.0243 µg/mL) | 0.125 (≈ 0.0507 µg/mL) | 0.125 (≈ 0.0507 µg/mL) | 0.125 (≈ 0.0507 µg/mL) | 0.125 (≈ 0.0507 µg/mL) | 0.125 (≈ 0.0507 µg/mL) | 0.125 (≈ 0.0507 µg/mL) | 0.125 (≈ 0.0507 µg/mL) | 0.125 (≈ 0.0507 µg/mL) | 0.125 (≈ 0.0507 µg/mL) | – | – | – | –
